ChEMBL document CHEMBL3244309, “Structure-activity relationships of aminoalkyl and -aryl glycosides having insulin-like activity” (1978)

test system: Rattus norvegicus; assay: In vivo insulin-like activity in rat omental adipose tissue assessed as stimulation of lipogenesis by measuring conversion of [14C]glucose to [14C]lipids at 500 mg/kg, ip after 2 hrs; format: functional; settings: route intraperitoneal
How it was run: (§1)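 Overnight-fasted female rats (140–150 g) given one ip injection of saccharide neutralized to pH 7.5 with 0.1 N HCl, together with [14C]glucose (2 μCi/rat), in physiological saline. Controls received the same solution without saccharide or insulin; insulin reference was 200 mU/kg. After 2 h, 14C incorporated per gram of tissue was measured: diaphragm glycogen and omental adipose total lipids. Mean of five animals, % above control.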

`NCCCCCCS[C@@H]1O[C@H](CO)[C@@H](O)[C@H](O)[C@@H]1O` showed an Activity of 86%.

test system: not listed separately; assay: Insulin-like activity in albino CD rat fat cells assessed as stimulation of oxidation of [14C]glucose to 14CO2 at 750 ug/ml after 2 hrs by scintillation counting analysis relative to insulin; format: functional; settings: not given

For `Nc1ccc(O[C@H]2O[C@H](CO)[C@@H](O)[C@H](O)[C@@H]2O)cc1`, the Activity was 23.9%.

test system: Rattus norvegicus; assay: In vivo insulin-like activity in rat diaphragm muscle assessed as stimulation of glycogenolysis by measuring conversion of [14C]glucose to [14C]glycogen at 500 mg/kg, ip after 2 hrs; format: functional; settings: route intraperitoneal, in the assay text read “glycogenesis” for “glycogenolysis”; how it was run: as §1

Molecule `NCCCCCCS[C@@H]1O[C@H](CO)[C@@H](O)[C@H](O)[C@@H]1O` has an Activity of 74%.

test system: not listed separately; assay: Insulin-like activity in albino CD rat fat cells assessed as stimulation of oxidation of [14C]glucose to 14CO2 at 50 ug/ml after 2 hrs by scintillation counting analysis relative to insulin; format: functional; settings: not given

Going from `NCCCCCCS[C@H]1O[C@H](CO)[C@H](O)[C@H](O)[C@@H]1O` to `NCCCCCCS[C@@H]1O[C@H](CO)[C@@H](O)[C@H](O)[C@@H]1O`, the Activity falls from 109.9% to 109.7%.

Compared with `NCCCCCCSC1O[C@H]([C@H](O)CO)[C@H](O)[C@@H]1O` (some centres not stated), `NCCCCCCS[C@H]1O[C@H](CO)[C@@H](O)[C@H](O)[C@@H]1O` is higher in Activity: 93.6% for the first, 132.4% for the second.

Compared with `CNC(=O)NC[C@H]1O[C@@H](SCCCCCCN)[C@@H](O)[C@@H](O)[C@@H]1O`, `NCCCCCCSC[C@@H](O)[C@@H](O)[C@H](O)[C@H](O)CO` is lower in Activity: 129% for the first, 0% for the second.

test system: not listed separately; assay: Insulin-like activity in albino CD rat fat cells assessed as stimulation of oxidation of [14C]glucose to 14CO2 at 100 ug/ml after 2 hrs by scintillation counting analysis relative to insulin; format: functional; settings: not given

Going from `NCCCCCCS[C@H]1O[C@H](COC(N)=O)[C@@H](O)[C@H](O)[C@@H]1O` to `COC[C@H]1O[C@H](SCCCCCCN)[C@@H](O)[C@@H](O)[C@@H]1O`, the Activity falls from 102.9% to 37.5%.

First: NCCCCCCC(=O)NCCCCCCS[C@H]1O[C@H](CO)[C@@H](O)[C@H](O)[C@@H]1O
Second: NCCCCCCCCS[C@H]1O[C@H](CO)[C@@H](O)[C@H](O)[C@@H]1O
The Activity of the first is higher: 47.1% for the first, 0% for the second.

`NCCCCCCO[C@H]1O[C@H](CO)[C@@H](O)[C@H](O)[C@@H]1O` and `NCCCCCCO[C@@H]1O[C@H](CO)[C@@H](O)[C@H](O)[C@H]1O` are the same in Activity: 23.3% for the first, 23.3% for the second.

Compared with `CCCCCCCS[C@H]1O[C@H](CO)[C@@H](O)[C@H](O)[C@@H]1O`, `NCCCCCCS[C@@H]1O[C@H](CO)[C@@H](O)[C@H](O)[C@H]1O` is higher in Activity: 0% for the first, 43.8% for the second.

First: NCCCCCCS
Second: CSCCCCCCN
The Activity of the first is lower: 15.5% for the first, 24.8% for the second.

`NCCS[C@H]1O[C@H](CO)[C@@H](O)[C@H](O)[C@@H]1O` and `NCCCCS[C@H]1O[C@H](CO)[C@@H](O)[C@H](O)[C@@H]1O` are the same in Activity: 0% for the first, 0% for the second.

Compared with `Nc1ccc(CS[C@H]2O[C@H](CO)[C@@H](O)[C@H](O)[C@@H]2O)cc1`, `NCc1ccc(CS[C@H]2O[C@H](CO)[C@@H](O)[C@H](O)[C@@H]2O)cc1` is higher in Activity: 0% for the first, 9.2% for the second.

Compared with `NCCCCCCS[C@H]1O[C@H](CO)[C@H](O)[C@@H](O)[C@@H]1O`, `NCCCCCCS[C@@H]1O[C@H](CO)[C@@H](O)[C@H](O)[C@@H]1O` is higher in Activity: 63.7% for the first, 80% for the second.

First: NCCCCCCSCC(O)CO (configuration not stated)
Second: NCCCCCCCS[C@H]1O[C@H](CO)[C@@H](O)[C@H](O)[C@@H]1O
The Activity of the first is lower: 6.9% for the first, 14.8% for the second.

Compared with `NCCCCCCS[C@H]1O[C@H](CO)[C@@H](OC(N)=O)[C@H](O)[C@@H]1O`, `NCCCCCCS[C@H]1O[C@H](CO)[C@@H](O)[C@H](O)[C@@H]1O` is lower in Activity: 64.2% for the first, 40.8% for the second.

First: CNCCCCCCS[C@H]1O[C@H](CO)[C@@H](O)[C@H](O)[C@@H]1O
Second: NCCCCCCS[C@@H]1O[C@H](CO)[C@H](O)[C@@H](O)[C@@H]1O
The Activity of the first is lower: 0% for the first, 75.2% for the second.

Compared with `CN(C)CCCCCCS[C@H]1O[C@H](CO)[C@@H](O)[C@H](O)[C@@H]1O`, `NCCCCCCS[C@@H]1O[C@H](CO)[C@H](O)[C@H](O)[C@H]1O` is higher in Activity: 0% for the first, 68.8% for the second.

First: Nc1ccc(O[C@H]2O[C@H](CO)[C@@H](O)[C@H](O)[C@@H]2O)cc1
Second: NCc1ccc(O[C@H]2O[C@H](CO)[C@@H](O)[C@H](O)[C@@H]2O)cc1
The Activity of the first is lower: 2.9% for the first, 6.4% for the second.

First: NCCCCCCS[C@H]1O[C@H](CO)[C@@H](O[C@H]2O[C@H](CO)[C@@H](O)[C@H](O)[C@@H]2O)[C@H](O)[C@@H]1O
Second: NCCCCCCS[C@@H]1O[C@H](CO)[C@@H](O)[C@H](O)[C@@H]1O[C@H]1O[C@H](CO)[C@@H](O)[C@H](O)[C@@H]1O
The Activity of the first is higher: 37.3% for the first, 0% for the second.

Compared with `NCCCCCCS[C@H]1O[C@H](CO[C@H]2O[C@H](CO)[C@@H](O)[C@H](O)[C@@H]2O)[C@@H](O)[C@H](O)[C@@H]1O`, `NCCCCCCS[C@H]1O[C@H](CO)[C@@H](O)[C@H](O[C@H]2O[C@H](CO)[C@@H](O)[C@H](O)[C@@H]2O)[C@@H]1O` is lower in Activity: 21.6% for the first, 15.7% for the second.

First: NCCCCCCCC(=O)N[C@@H]1O[C@H](CO)[C@@H](O)[C@H](O)[C@@H]1O
Second: NCCCCCCC(=O)N[C@@H]1O[C@H](CO)[C@@H](O)[C@H](O)[C@@H]1O
The Activity of the first is higher: 22.4% for the first, 20.5% for the second.

Going from `O=C([O-])CCCCCS[C@H]1O[C@H](CO)[C@@H](O)[C@H](O)[C@@H]1O.[Na+]` to `NCCCCCS[C@H]1O[C@H](CO)[C@@H](O)[C@H](O)[C@@H]1O`, the Activity rises from 0% to 6.1%.

Going from `CC(=O)N[C@@H]1[C@@H](O)[C@H](O)[C@@H](CO)O[C@H]1SCCCCCCN` to `C[N+](C)(C)CCCCCCS[C@H]1O[C@H](CO)[C@@H](O)[C@H](O)[C@@H]1O.[I-]`, the Activity falls from 36.3% to 0%.

First: C[C@H]1O[C@H](SCCCCCCN)[C@@H](O)[C@@H](O)[C@@H]1O
Second: NCCCCCCS(=O)(=O)[C@H]1O[C@H](CO)[C@@H](O)[C@H](O)[C@@H]1O
The Activity of the first is lower: 0% for the first, 33.3% for the second.

First: NCCCCCC(=O)N[C@@H]1O[C@H](CO)[C@@H](O)[C@H](O)[C@@H]1O
Second: NC[C@H]1O[C@H](CO)[C@@H](O)[C@H](O)[C@@H]1O
The Activity of the first is higher: 2.6% for the first, 0% for the second.

First: NCCCCCCS[C@H]1O[C@H](CO)[C@@H](O)[C@H](O)[C@@H]1O[C@H]1O[C@H](CO)[C@@H](O)[C@H](O)[C@@H]1O
Second: NCc1ccccc1O[C@H]1O[C@H](CO)[C@@H](O)[C@H](O)[C@@H]1O
The Activity of the first is higher: 21.6% for the first, 0% for the second.

Molecule `N[C@@H]1O[C@H](CO)[C@@H](O)[C@H](O)[C@@H]1O` has an Activity of 0%.
